Assay [1] deals with T1, Nitric oxide synthase, inducible (Mus musculus) (UniProt P29477).
T1 sequence (whole entry): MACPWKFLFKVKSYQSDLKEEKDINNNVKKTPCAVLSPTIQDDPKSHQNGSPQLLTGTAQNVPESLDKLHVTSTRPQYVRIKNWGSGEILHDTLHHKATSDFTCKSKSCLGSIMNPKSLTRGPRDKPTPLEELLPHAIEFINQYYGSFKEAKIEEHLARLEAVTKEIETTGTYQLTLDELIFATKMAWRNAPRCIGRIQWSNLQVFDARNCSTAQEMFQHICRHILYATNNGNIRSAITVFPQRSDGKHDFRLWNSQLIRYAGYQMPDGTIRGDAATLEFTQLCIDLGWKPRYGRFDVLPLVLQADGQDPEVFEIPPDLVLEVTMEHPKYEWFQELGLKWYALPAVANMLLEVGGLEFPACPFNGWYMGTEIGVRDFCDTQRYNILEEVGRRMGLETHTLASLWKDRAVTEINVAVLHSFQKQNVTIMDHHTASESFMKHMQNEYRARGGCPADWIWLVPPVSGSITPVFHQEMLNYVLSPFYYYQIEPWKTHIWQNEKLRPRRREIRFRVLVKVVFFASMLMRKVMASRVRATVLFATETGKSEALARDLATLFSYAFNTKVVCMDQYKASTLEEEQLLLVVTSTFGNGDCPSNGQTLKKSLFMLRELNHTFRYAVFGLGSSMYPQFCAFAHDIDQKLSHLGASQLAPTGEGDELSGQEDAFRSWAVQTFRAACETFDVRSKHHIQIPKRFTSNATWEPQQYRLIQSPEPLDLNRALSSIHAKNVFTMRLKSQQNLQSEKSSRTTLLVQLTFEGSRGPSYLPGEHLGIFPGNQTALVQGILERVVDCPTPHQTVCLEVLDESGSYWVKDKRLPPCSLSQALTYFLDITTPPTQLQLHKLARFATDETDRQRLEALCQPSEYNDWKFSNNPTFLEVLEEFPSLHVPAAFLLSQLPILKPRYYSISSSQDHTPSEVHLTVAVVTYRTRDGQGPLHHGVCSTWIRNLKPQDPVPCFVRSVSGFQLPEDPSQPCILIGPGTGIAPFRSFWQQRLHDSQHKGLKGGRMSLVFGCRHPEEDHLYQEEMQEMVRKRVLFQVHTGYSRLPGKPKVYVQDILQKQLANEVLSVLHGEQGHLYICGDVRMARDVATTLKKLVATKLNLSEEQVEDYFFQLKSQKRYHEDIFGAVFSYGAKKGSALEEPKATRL
The assay can be described thus: Percent inhibition of Nitrite accumulation at a concentration of 10 uM was determined in RAW 264.7 cells. Type of assay: functional, cell-based. In outline:
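Nitrite accumulation measured in RAW 264.7 cells at 2 × 10⁶/mL stimulated with E. coli LPS, with compound at 10 µM or vehicle, 37 °C, 20 h. Nitrite read fluorometrically against a sodium nitrite standard curve. Reported as mean±SEM % inhibition (n=6). One-way ANOVA followed by Dunnett's test.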

The target in assay [2] is T2, Nitric oxide synthase, inducible (Mus musculus, UniProt P29477).
T2 sequence (P29477 whole entry): T1 sequence (whole entry)
As to the kind of experiment: Inhibitory concentration required to produce 50% inhibition of the response was determined; range-0.811.70 uM. Type of assay: functional. A digest of the protocol: (§1)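 Murine RAW 264.7 macrophages (DMEM, 10% FBS, 2 mM L-glutamine, penicillin/streptomycin) at 2 × 10⁶/mL co-incubated with E. coli LPS and test compound or vehicle, 37 °C, 20 h. Nitrite in the medium measured fluorometrically against a sodium nitrite standard curve. IC50 calculated from at least four significant concentrations and reported with 95% confidence limits. MTT reduction used to check cytotoxicity.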

The target of assay [3] is T2, Nitric oxide synthase, inducible. The assay can be described thus: Inhibitory concentration required to produce 50% inhibition of the response was determined; range-0.150.47 uM. It is filed as functional. A digest of the protocol: as §1
The target is the same in assay [4]. The assay can be described thus: Inhibitory concentration required to produce 50% inhibition of the response was determined; range-0.541.16 uM. Type of assay: functional. A digest of the protocol: as §1
Assay [5] shares this target. As to the kind of experiment: Inhibitory concentration required to produce 50% inhibition of the response was determined; range-0.461.81 uM. It is filed as functional. A digest of the protocol: as §1
The target is the same in assay [6]. As to the kind of experiment: Inhibitory concentration required to produce 50% inhibition of the response was determined. It is filed as functional. A digest of the protocol:
as §1

The target is the same in assay [7]. The assay can be described thus: Inhibitory concentration required to produce 50% inhibition of the response was determined; range-0.431.85 uM. Type of assay: functional. A digest of the protocol:
as §1

Assay [8] shares this target. The assay can be described thus: Inhibitory concentration required to produce 50% inhibition of the response was determined; range-0.431.12 uM. It is filed as functional. In outline:
as §1

The structures appear in SMILES notation.

`COc1cc(OC)c(OC)cc1/C=C/C(=O)c1cccc(C(F)(F)F)c1` returned an inhibition in assay [1] of 26.7%.
The compound `COc1cc(OC)c(/C=C/C(=O)c2ccc(F)cc2F)c(OC)c1` displayed an inhibition in assay [1] of 59%.
In assay [1], `COc1cc(OC)c(/C=C/C(=O)c2ccccc2C(F)(F)F)c(OC)c1` yielded an inhibition of 76.3%. For the same compound, the IC50 in assay [2] is 1020 nM.
Regarding `COc1cc(OC)c(OC)cc1/C=C/C(=O)c1ccccc1C(F)(F)F`, the IC50 in assay [3] was found to be 280 nM. In assay [1], this compound had an inhibition of 73.7%.
Take `COc1cc(/C=C/C(=O)c2ccc(C(F)(F)F)cc2)cc(OC)c1OC`: in assay [1], the inhibition was 55.8%.
`COc1ccc(/C=C/C(=O)c2ccc(F)cc2F)cc1OC`: in assay [1], the inhibition amounted to 52.4%.
As for `COc1cc(OC)c(/C=C/C(=O)c2cccc(C(F)(F)F)c2)c(OC)c1`, the inhibition in assay [1] is 75%. The same compound showed an IC50 in assay [4] of 1840 nM.
Regarding `COc1ccc(/C=C/C(=O)c2ccc(C(F)(F)F)cc2)c(OC)c1`, in assay [1], the inhibition was 46.8%.
For the compound `COc1cc(OC)c(OC)cc1/C=C/C(=O)c1ccc(C(F)(F)F)cc1`, the inhibition in assay [1] came to 49.3%.
Regarding `COc1ccc(/C=C/C(=O)c2ccc(F)cc2)c(OC)c1`, in assay [1], the inhibition came out at 55.7%.
With `COc1ccc(/C=C/C(=O)c2ccccc2C(F)(F)F)c(OC)c1`, the inhibition in assay [1] turned out to be 77.5%. This compound had an IC50 in assay [5] of 840 nM.
For the compound `COc1cc(OC)c(/C=C/C(=O)c2ccc(F)cc2)c(OC)c1`, in assay [1], the inhibition is 63.9%.
Consider `COc1cc(/C=C/C(=O)c2ccc(F)cc2)cc(OC)c1OC`, for which, in assay [6], the concentration for half-maximal inhibition (IC50) is 30 nM. The compound further registered an inhibition in assay [1] of 94.1%.
As to `COc1ccc(OC)c(/C=C/C(=O)c2ccccc2C(F)(F)F)c1`, the IC50 in assay [7] turned out to be 910 nM. The inhibition in assay [1] was 99%.
In assay [1], `COc1ccc(OC)c(/C=C/C(=O)c2ccc(C(F)(F)F)cc2)c1` displayed an inhibition of 60.1%.
In assay [8], `COc1cc(OC)c(OC)cc1/C=C/C(=O)c1ccc(F)cc1F` displayed an IC50 of 640 nM. The same compound returned an inhibition in assay [1] of 81.7%.
On to `COc1cc(OC)c(/C=C/C(=O)c2ccc(C(F)(F)F)cc2)c(OC)c1`, for which the inhibition in assay [1] amounted to 43.6%.

For the origin of these results see ChEMBL document CHEMBL1135187, “The synthesis and effect of fluorinated chalcone derivatives on nitric oxide production” (Bioorg Med Chem Lett, 2002).
